ChEMBL document CHEMBL1128286, “Lipophilic, acid-stable, adenosine deaminase-activated anti-HIV prodrugs for central nervous system delivery. 2. 6-Halo and 6-alkoxy prodrugs of 2'-beta-fluoro-2',3'-dideoxyinosine” (J Med Chem, 1995)

Tests used:
PBMC [1] = assay: % protection was determined as the percent reduction in HIV p24 Gag protein production using PHA/PBM system at 10 uM concentration.; format: functional, Homo sapiens
How it was run: (§1)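 PBMs from an HIV-seronegative donor, PHA-stimulated 3 days before drug addition, preincubated 2 h with compound, then infected with 250 TCID50 HIV-1 ERS104pre. Cultured at 37 °C in complete medium (15% FCS) with rIL-2. Day-8 supernatant p24 Gag measured by RIA; % protection is the reduction versus infected untreated controls. Quadruplicate.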

PBMC [2] = assay: % protection was determined as the percent reduction in HIV p24 Gag protein production using PHA/PBM system at 20 uM concentration.; format: functional, Homo sapiens; how it was run: as §1
PBMC [3] = assay: % protection was determined as the percent reduction in HIV p24 Gag protein production using PHA/PBM system at 40 uM concentration.; format: functional, Homo sapiens; how it was run: as §1
PBMC [4] = assay: % protection was determined as the percent reduction in HIV p24 Gag protein production using PHA/PBM system at 5 uM concentration.; format: functional, Homo sapiens; how it was run: as §1
PBMC [5] = assay: % protection was determined as the percent reduction in HIV p24 Gag protein production using PHA/PBM system at 80 uM concentration.; format: functional, Homo sapiens; how it was run: as §1
PBMC [6] = assay: Anti-HIV activity measured as the ability to inhibit HIV -1 p24 Gag protein production, using PHA/PBM system.; format: functional, cell-based; conditions: Homo sapiens; how it was run: as §1
[7] = Partition coefficient (logP); format: physicochemical; conditions: octanol/water
How it was run: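 Octanol/pH 7.0 buffer partition coefficient measured by microscale shake-flask, with HPLC quantification of both phases. Run in triplicate; mean ± SD of three determinations.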

[8] = Half-life time was determined; format: ADME
[9] = target: T1, Adenosine deaminase (Bos taurus) (UniProt P56658); assay: Relative Adenosine deaminase hydrolysis rate was determined in vitro by appearance of the F-ddI […] on isolated enzyme
T1 sequence (whole entry): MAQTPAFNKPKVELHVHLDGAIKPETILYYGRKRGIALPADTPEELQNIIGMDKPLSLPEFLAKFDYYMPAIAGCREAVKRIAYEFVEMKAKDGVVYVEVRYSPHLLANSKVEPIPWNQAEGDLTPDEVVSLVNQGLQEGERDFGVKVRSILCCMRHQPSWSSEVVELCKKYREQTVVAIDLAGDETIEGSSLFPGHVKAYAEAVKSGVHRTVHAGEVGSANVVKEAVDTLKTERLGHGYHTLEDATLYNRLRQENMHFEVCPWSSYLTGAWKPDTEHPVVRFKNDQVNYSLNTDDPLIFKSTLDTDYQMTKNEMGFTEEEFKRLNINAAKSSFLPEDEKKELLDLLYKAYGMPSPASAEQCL
How it was run: (§2)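 Calf intestinal mucosa ADA, 0.05–1.0 unit, incubated with 50 µM substrate in pH 7.4, 0.01 M phosphate buffer at 37 °C. Timed aliquots quenched with water plus dCF and heated 1 min at 95 °C. Substrate loss and F-ddI formation followed by HPLC and fitted as exponential decay or association. Rate per unit ADA normalized to F-ddA.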

[10] = target: T1, Adenosine deaminase (Bos taurus); assay: Relative Adenosine deaminase hydrolysis rate was determined in vitro by disappearance of the substrate […] on isolated enzyme; how it was run: as §2
[11] = Half life period was determined, at pH 1.0; format: ADME
How it was run: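 Nucleoside (1.0 mM aqueous stock, diluted 1:20) incubated in pH 1.0 HCl/KCl buffer at 37 °C. Timed aliquots diluted into pH 7.4 phosphate buffer and quantified by isocratic C18 HPLC (15% CH3CN in pH 7.0, 0.01 M phosphate). Data fitted to first-order exponential decay or association.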

PBMC [12] = assay: % protection was determined as the percent reduction in HIV p24 Gag protein production sing PHA/PBM system at 80 uM concentration.; format: functional, Homo sapiens; how it was run: as §1

Row | Structure (SMILES) | logP [7] | half-life [8] [h] | Activity [9] | Activity [10] | half-life [11] [h] | Protection (PBMC [1]) [%] | Protection (PBMC [2]) [%] | Protection (PBMC [3]) [%] | Protection (PBMC [4]) [%] | Protection (PBMC [5]) [%] | IC50 (PBMC [6]) [µM] | Protection (PBMC [12]) [%]
1 | OCC1CC(F)C(n2cnc3c(O)ncnc32)O1 (stereo unspecified) |  |  |  |  |  | 61 | 89 | 97 | 54 | 98 | < 5 | 
2 | Cc1cn([C@H]2C[C@H](N=[N+]=[N-])[C@@H](CO)O2)c(=O)[nH]c1=O [ZIDOVUDINE] | 0.052 |  |  |  |  |  |  |  |  |  |  | 
3 | OCC1CC(F)C(n2cnc3c(F)ncnc32)O1 (stereo unspecified) | 0.056 |  | 233 | 202 | 0.54 | 83 | 97 | 99 | 58 | 99 | < 5 | 
4 | CCOc1ncnc2c1ncn2C1OC(CO)CC1F (stereo unspecified) | 0.803 | 29.2 |  | 0.008 |  | 39 | 58 | 79 | 32 | 93 | 14.1 | 
5 | COc1ncnc2c1ncn2C1OC(CO)CC1F (stereo unspecified) | 0.245 | 29.6 | 0.64 | 0.63 |  | 35 | 49 | 75 | 18 | 92 | 20 | 
6 | O=c1[nH]cnc2c1ncn2[C@H]1CC[C@@H](CO)O1 [DIDANOSINE] |  |  |  |  |  | 96 | 98 | 98 | 97 | 98 | < 5 | 

The next lines start with results.

Row | logP [7] | half-life [8] [h] | Activity [9] | Activity [10] | half-life [11] [h] | Structure (SMILES) | Protection (PBMC [1]) [%] | Protection (PBMC [2]) [%] | Protection (PBMC [3]) [%] | Protection (PBMC [4]) [%] | Protection (PBMC [5]) [%] | IC50 (PBMC [6]) [µM] | Protection (PBMC [12]) [%]
7 | 0.627 | 20.9 | 0.21 | 0.28 |  | OCC1CC(F)C(n2cnc3c(I)ncnc32)O1 (stereo unspecified) | 45 | 81 | 96 | 27 | 96 | 10.4 | 
8 |  | 91.7 | 1.6 | 2 |  | OCC1CC(F)C(n2cnc3c(Cl)ncnc32)O1 (stereo unspecified) | 70 | 92 | 97 | 40 |  | 5.9 | 98
9 | 0.443 | 48.5 | 1.5 | 1.7 |  | OCC1CC(F)C(n2cnc3c(Br)ncnc32)O1 (stereo unspecified) | 71 | 90 | 97 | 31 | 99 | 6.5 | 
